Results as given in ChEMBL document CHEMBL1151455, “Increased macrolide resistance of Mycoplasma pneumoniae in pediatric patients with community-acquired pneumonia” (2008).
In brackets after ≈: the same amount, converted by molar mass.

Experiments:
Type in all cases: functional
[1] = test system: Mycoplasmoides pneumoniae; test: Antimicrobial activity against macrolide-susceptible Mycoplasma pneumoniae isolated from pediatric patients with community-acquired pneumonia after 10 to 14 days by microdilution method
Procedure, shortened: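 Pediatric CAP nasopharyngeal isolates, cultured in PPLO broth from real-time PCR-positive samples; strain M129 as control. Broth microdilution in PPLO broth: inoculum estimated at 10^5 CFU/ml added 1:10 to serially diluted antibiotic. Incubated aerobically at 37°C for 10–14 days, until the antibiotic-free growth control changed colour. MIC taken as lowest concentration preventing colour change; MIC50/MIC90 and range reported.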

[2] = test system: Mycoplasmoides pneumoniae; test: Antimicrobial activity against macrolide-resistant Mycoplasma pneumoniae harboring A2063G transition in domain V of 23S rRNA isolated from pediatric patients with community-acquired pneumonia after 10 to 14 days by microdilution method
Procedure, shortened: (§1)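 Clinical isolates cultured from PCR-positive pediatric nasopharyngeal samples in PPLO broth; resistance mutation identified by full-length 23S rRNA gene sequencing. Broth microdilution in PPLO broth containing serially diluted antibiotics, inoculum estimated at 10^5 CFU/ml in culture. Incubated aerobically at 37°C for 10 to 14 days until the antibiotic-free control changed colour. MIC was the lowest concentration preventing the colour change. Strain M129 served as control.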

[3] = test system: Mycoplasmoides pneumoniae; test: Antimicrobial activity against macrolide-resistant Mycoplasma pneumoniae harboring A2064G transition in domain V of 23S rRNA isolated from pediatric patients with community-acquired pneumonia after 10 to 14 days by microdilution method; procedure, shortened: as §1

SMILES	MIC50 [1] [µg/mL]	MIC90 [1] [µg/mL]	MIC50 [2] [µg/mL]	MIC90 [2] [µg/mL]	MIC [3] [µg/mL]	MIC50 [3] [µg/mL]	MIC90 [3] [µg/mL]
CC[C@H]1OC(=O)[C@H](C)[C@@H](O[C@H]2C[C@@](C)(OC)[C@@H](O)[C@H](C)O2)[C@H](C)[C@@H](O[C@@H]2O[C@H](C)C[C@H](N(C)C)[C@H]2O)[C@](C)(O)C[C@@H](C)C(=O)[C@H](C)[C@@H](O)[C@]1(C)O [ERYTHROMYCIN]	0.0078 (≈ 0.0106 µM)	0.0156 (≈ 0.0213 µM)	64 (≈ 87.2 µM)	> 64	≥ 64	> 64	> 64
CO[C@@H]1[C@@H](O[C@@H]2O[C@H](C)[C@@H](O[C@H]3C[C@@](C)(O)[C@@H](OC(=O)CC(C)C)[C@H](C)O3)[C@H](N(C)C)[C@H]2O)[C@@H](CC=O)C[C@@H](C)[C@@H](O)/C=C/C=C/C[C@@H](C)OC(=O)C[C@H]1OC(C)=O [JOSAMYCIN]	0.0313 (≈ 0.0378 µM)	0.0625 (≈ 0.0755 µM)	8 (≈ 9.66 µM)	16 (≈ 19.3 µM)	–	64 (≈ 77.3 µM)	> 64
CC[C@H]1OC(=O)[C@H](C)[C@@H](O[C@H]2C[C@@](C)(OC)[C@@H](O)[C@H](C)O2)[C@H](C)[C@@H](O[C@@H]2O[C@H](C)C[C@H](N(C)C)[C@H]2O)[C@](C)(O)C[C@@H](C)CN(C)[C@H](C)[C@@H](O)[C@]1(C)O [AZITHROMYCIN]	0.00049 (≈ 0.000654 µM)	0.00098 (≈ 0.00131 µM)	32 (≈ 42.7 µM)	64 (≈ 85.4 µM)	–	32 (≈ 42.7 µM)	64 (≈ 85.4 µM)
CC[C@H]1OC(=O)[C@H](C)[C@@H](O[C@H]2C[C@@](C)(OC)[C@@H](O)[C@H](C)O2)[C@H](C)[C@@H](O[C@@H]2O[C@H](C)C[C@H](N(C)C)[C@H]2O)[C@](C)(OC)C[C@@H](C)C(=O)[C@H](C)[C@@H](O)[C@]1(C)O [CLARITHROMYCIN]	0.0039 (≈ 0.00521 µM)	0.0078 (≈ 0.0104 µM)	64 (≈ 85.6 µM)	> 64	–	64 (≈ 85.6 µM)	64 (≈ 85.6 µM)
CC[C@H]1OC(=O)[C@H](C)C(=O)[C@H](C)[C@@H](O[C@@H]2O[C@H](C)C[C@H](N(C)C)[C@H]2O)[C@](C)(OC)C[C@@H](C)C(=O)[C@H](C)[C@H]2N(CCCCn3cnc(-c4cccnc4)c3)C(=O)O[C@]12C [TELITHROMYCIN]	0.00098 (≈ 0.00121 µM)	0.00195 (≈ 0.0024 µM)	32 (≈ 39.4 µM)	64 (≈ 78.8 µM)	–	4 (≈ 4.93 µM)	16 (≈ 19.7 µM)
C[C@H]1COc2c(N3CCN(C)CC3)c(F)cc3c(=O)c(C(=O)O)cn1c23.C[C@H]1COc2c(N3CCN(C)CC3)c(F)cc3c(=O)c(C(=O)O)cn1c23.O [LEVOFLOXACIN]	0.5	1	1	1	–	1	1
CN(C)c1ccc(O)c2c1C[C@H]1C[C@H]3[C@H](N(C)C)C(O)=C(C(N)=O)C(=O)[C@@]3(O)C(O)=C1C2=O [MINOCYCLINE]	0.5 (≈ 1.09 µM)	1 (≈ 2.19 µM)	0.5 (≈ 1.09 µM)	1 (≈ 2.19 µM)	–	0.5 (≈ 1.09 µM)	1 (≈ 2.19 µM)
CCCC(=O)O[C@H]1[C@H](C)O[C@@H](O[C@H]2[C@H](N(C)C)[C@@H](O)[C@H](O[C@H]3[C@@H](CC=O)C[C@@H](C)[C@@H](O)/C=C/C=C/C[C@@H](C)OC(=O)C[C@@H](O)[C@@H]3OC)O[C@@H]2C)C[C@@]1(C)OC(=O)CC [ROKITAMYCIN]	0.0156 (≈ 0.0188 µM)	0.0156 (≈ 0.0188 µM)	0.125 (≈ 0.151 µM)	0.25 (≈ 0.302 µM)	–	16 (≈ 19.3 µM)	16 (≈ 19.3 µM)
